# Source: publication PMC5494147 (Bioorganic & medicinal chemistry, 2017)
# Legend:
# [1] = system: histone H3 (Lys9/14) acetylation in HCT116 cells; assay: Immunoblot analysis of histone hyperacetylation; type: cell-based; conditions: HCT116, 8 h post-treatment
# In short: (§1)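 Cells grown in DMEM with 10% FBS at 37 °C, 5% CO2; 4 × 10^5 cells seeded and incubated overnight. Treated 8 h with test compound at 0–10 μM final or 1% EtOH vehicle. Whole-cell lysates normalised by BCA; equal protein run on SDS-PAGE, transferred to PVDF, probed with anti-acetyl histone H3 antibody and β-actin, chemiluminescent detection.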
# [2] = system: histone H3 (Lys9/14) acetylation in MDA-MB-231 cells; assay: Immunoblot analysis of histone hyperacetylation; type: cell-based; conditions: MDA-MB-231, 8 h post-treatment
# In short: as §1
# HDAC6 = biological target: T1, HDAC6 (Homo sapiens, UniProt Q9UBN7); conditions: relative to the strongly inhibited isoforms; ref [5]–[6], [6c]; cited from earlier work
# T1 sequence (Q9UBN7 1-1215): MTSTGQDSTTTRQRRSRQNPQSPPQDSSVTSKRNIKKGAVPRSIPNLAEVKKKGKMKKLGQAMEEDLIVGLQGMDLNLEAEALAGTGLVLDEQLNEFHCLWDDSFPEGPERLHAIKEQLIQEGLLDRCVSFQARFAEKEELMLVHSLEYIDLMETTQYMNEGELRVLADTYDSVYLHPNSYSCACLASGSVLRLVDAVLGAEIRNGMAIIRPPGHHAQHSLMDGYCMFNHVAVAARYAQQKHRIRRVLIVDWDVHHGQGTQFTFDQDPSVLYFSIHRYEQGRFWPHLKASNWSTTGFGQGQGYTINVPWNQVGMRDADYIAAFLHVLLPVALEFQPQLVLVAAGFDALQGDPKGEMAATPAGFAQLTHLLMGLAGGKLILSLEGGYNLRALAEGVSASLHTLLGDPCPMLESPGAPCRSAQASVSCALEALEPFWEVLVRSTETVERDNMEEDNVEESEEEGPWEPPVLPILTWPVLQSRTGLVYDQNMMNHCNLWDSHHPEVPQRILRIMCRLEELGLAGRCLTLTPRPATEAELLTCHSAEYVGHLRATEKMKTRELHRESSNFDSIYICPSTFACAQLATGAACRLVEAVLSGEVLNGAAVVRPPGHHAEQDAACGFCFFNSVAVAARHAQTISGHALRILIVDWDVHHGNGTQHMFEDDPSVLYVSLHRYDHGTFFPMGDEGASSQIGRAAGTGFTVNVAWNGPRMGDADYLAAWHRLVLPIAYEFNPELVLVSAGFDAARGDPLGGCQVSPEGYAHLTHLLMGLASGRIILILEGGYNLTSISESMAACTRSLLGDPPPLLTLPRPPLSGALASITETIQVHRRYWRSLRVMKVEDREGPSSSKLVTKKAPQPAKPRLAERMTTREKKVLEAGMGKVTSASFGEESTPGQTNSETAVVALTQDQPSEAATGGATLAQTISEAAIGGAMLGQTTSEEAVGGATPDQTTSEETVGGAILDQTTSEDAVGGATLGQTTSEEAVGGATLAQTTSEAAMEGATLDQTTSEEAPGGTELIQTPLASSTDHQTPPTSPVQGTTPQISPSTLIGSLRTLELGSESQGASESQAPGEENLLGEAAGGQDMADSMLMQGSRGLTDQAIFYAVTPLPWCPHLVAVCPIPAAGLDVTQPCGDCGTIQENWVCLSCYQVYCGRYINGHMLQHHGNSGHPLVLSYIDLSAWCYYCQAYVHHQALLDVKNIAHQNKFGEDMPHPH
# HDAC8 = biological target: T2, HDAC8 (Homo sapiens, UniProt Q9BY41); conditions: compared with HDACs 1–3; ref [5]–[6], [6c]; cited from earlier work
# T2 sequence (Q9BY41 1-377): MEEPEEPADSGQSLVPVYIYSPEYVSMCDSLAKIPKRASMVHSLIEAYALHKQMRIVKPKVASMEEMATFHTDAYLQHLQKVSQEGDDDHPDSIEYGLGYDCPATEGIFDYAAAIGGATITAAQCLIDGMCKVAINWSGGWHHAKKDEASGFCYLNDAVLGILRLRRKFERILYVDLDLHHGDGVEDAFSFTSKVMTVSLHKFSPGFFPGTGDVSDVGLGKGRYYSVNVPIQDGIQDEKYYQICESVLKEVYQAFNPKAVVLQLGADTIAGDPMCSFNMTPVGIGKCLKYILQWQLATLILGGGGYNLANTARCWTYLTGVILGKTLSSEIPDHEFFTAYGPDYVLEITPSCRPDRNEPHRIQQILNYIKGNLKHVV
# HDAC10 = biological target: T3, HDAC10 (Homo sapiens, UniProt Q969S8); conditions: among class II isoforms; ref [5]–[6], [6c]; cited from earlier work
# T3 sequence (Q969S8 1-669): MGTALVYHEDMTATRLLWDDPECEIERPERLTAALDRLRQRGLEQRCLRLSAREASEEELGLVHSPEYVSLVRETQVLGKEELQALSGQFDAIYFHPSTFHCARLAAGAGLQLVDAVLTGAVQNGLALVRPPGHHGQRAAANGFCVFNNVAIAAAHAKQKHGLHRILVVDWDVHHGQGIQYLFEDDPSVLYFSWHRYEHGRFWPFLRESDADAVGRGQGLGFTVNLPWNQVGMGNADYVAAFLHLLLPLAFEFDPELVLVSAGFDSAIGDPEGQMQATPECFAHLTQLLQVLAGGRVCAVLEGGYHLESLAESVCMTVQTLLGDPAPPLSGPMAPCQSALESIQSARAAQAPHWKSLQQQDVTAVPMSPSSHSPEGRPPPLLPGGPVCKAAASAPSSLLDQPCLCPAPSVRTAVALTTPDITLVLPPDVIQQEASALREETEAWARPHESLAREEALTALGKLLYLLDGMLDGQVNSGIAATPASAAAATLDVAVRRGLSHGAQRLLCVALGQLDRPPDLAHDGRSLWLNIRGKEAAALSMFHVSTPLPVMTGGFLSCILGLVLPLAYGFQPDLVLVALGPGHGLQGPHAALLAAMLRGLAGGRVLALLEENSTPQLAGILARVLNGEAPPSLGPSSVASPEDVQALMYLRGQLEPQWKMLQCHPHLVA
# HDAC11 = conditions: ref [5]–[6], [6c]; cited from earlier work
# HDAC isoform 4 = HDAC isoform 4 (Homo sapiens, UniProt P56524); assay: HDAC enzyme inhibitory assay; type: biochemical; conditions: up to concentrations of 10 μM
# HDAC isoform 7 = biological target: T4, HDAC isoform 7 (Homo sapiens, UniProt Q8WUI4); assay: HDAC enzyme inhibitory assay; type: biochemical; conditions: up to concentrations of 10 μM
# T4 sequence (Q8WUI4 1-952): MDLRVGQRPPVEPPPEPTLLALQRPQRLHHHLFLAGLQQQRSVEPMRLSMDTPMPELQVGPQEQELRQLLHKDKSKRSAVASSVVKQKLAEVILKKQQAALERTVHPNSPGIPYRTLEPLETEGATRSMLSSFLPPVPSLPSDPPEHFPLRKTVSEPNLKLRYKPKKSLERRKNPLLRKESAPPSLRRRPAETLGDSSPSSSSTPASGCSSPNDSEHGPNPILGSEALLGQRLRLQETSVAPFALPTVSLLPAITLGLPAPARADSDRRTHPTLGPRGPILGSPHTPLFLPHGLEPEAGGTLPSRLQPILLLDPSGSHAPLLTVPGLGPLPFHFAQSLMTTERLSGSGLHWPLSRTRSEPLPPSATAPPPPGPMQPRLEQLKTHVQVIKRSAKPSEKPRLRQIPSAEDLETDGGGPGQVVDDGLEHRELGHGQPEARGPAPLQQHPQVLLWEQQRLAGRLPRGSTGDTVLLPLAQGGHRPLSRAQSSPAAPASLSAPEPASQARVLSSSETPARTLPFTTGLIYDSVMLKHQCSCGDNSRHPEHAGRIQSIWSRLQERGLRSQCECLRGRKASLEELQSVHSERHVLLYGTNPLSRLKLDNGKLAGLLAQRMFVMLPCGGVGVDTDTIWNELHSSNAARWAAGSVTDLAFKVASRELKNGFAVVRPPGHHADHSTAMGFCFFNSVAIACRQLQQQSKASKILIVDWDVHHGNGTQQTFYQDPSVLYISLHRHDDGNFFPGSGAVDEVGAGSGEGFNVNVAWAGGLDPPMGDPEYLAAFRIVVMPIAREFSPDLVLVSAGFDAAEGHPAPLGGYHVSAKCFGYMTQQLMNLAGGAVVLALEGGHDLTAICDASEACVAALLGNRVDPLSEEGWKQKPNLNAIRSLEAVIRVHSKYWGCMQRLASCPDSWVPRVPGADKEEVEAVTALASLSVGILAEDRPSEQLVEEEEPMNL
# HDAC isoform 9 = HDAC isoform 9 (Homo sapiens, UniProt Q9UKV0); assay: HDAC enzyme inhibitory assay; type: biochemical; conditions: up to concentrations of 10 μM
# HDAC isoform 11 = biological target: T5, HDAC isoform 11 (Homo sapiens, UniProt Q96DB2); assay: HDAC enzyme inhibitory assay; type: biochemical; conditions: up to concentrations of 10 μM
# T5 sequence (Q96DB2 1-347): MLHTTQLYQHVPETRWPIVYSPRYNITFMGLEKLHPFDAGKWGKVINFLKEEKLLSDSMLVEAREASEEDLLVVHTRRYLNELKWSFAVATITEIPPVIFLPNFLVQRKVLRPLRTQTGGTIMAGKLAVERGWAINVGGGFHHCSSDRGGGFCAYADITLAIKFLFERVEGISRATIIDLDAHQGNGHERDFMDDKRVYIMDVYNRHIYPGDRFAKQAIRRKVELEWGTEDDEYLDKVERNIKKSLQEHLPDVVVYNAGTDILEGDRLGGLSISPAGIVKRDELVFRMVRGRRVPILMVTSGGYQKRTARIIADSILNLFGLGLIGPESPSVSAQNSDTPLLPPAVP
# sirtuins = assay: HDAC enzyme inhibitory assay; type: biochemical; conditions: up to concentrations of 10 μM
# Sequence of HDAC isoform 9 (Q9UKV0 whole entry, canonical isoform): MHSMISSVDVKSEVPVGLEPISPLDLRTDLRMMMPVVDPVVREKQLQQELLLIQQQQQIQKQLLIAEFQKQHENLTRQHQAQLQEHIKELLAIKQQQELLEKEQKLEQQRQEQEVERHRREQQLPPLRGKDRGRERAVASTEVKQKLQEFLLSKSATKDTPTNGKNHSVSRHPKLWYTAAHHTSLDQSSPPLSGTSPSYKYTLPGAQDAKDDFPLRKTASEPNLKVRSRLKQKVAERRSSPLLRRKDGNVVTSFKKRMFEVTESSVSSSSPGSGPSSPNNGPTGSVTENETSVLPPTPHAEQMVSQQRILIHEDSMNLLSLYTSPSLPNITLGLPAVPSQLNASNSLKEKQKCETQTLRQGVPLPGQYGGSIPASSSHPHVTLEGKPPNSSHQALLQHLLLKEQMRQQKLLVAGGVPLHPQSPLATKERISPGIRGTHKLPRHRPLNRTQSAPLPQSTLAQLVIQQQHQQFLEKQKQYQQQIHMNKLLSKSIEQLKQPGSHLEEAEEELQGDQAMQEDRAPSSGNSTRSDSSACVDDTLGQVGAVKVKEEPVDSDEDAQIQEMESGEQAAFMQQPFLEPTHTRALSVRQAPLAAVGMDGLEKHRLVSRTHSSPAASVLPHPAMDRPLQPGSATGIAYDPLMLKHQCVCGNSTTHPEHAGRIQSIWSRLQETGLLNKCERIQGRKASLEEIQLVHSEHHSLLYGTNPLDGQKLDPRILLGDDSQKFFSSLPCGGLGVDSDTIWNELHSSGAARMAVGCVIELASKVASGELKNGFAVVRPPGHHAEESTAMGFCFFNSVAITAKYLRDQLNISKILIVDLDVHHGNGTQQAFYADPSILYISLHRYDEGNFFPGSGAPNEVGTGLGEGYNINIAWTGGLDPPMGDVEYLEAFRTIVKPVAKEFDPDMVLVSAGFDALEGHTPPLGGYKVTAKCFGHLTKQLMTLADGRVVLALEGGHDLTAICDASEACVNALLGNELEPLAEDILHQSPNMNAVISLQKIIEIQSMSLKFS
# Sequence of HDAC isoform 4 (P56524 whole entry, canonical isoform): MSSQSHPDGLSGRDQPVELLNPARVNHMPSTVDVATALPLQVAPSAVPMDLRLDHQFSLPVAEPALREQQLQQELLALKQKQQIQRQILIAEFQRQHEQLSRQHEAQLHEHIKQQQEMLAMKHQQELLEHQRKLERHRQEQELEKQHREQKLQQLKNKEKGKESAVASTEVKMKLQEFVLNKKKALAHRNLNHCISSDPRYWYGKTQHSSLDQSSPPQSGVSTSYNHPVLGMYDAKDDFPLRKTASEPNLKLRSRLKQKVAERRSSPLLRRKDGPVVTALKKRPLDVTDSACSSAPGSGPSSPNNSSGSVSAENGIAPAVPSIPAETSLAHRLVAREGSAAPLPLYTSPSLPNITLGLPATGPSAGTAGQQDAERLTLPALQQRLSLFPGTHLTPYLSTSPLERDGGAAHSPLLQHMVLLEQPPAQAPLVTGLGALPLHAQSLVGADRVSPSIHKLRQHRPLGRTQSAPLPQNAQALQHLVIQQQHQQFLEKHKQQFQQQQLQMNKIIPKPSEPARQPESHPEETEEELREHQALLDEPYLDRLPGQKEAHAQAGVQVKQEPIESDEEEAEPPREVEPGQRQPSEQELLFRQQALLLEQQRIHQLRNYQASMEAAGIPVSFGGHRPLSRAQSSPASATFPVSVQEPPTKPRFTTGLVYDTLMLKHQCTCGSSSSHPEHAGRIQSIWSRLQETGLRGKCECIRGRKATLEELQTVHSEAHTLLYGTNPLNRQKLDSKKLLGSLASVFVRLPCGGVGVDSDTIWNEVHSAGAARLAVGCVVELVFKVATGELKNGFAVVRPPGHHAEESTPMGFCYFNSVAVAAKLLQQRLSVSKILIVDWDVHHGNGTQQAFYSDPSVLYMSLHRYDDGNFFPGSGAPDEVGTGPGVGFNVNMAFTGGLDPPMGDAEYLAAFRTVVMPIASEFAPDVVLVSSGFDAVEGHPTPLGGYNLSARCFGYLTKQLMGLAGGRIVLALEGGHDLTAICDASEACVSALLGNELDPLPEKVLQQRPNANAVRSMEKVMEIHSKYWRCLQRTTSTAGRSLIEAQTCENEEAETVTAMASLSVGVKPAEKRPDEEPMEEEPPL
smiles,measurement,setting,value
"CCCCCCCC(=O)SCC/C=C/[C@@H]1CC(=O)NCc2nc(cs2)C2=N[C@@](C)(CS2)C(=O)N[C@@H](C(C)C)C(=O)O1 [compound 5, largazole]",histone H3 (Lys9/14) hyperacetylation,[1],dose-dependent increase
same,histone H3 (Lys9/14) hyperacetylation,[2],dose-dependent increase
same,potency in vitro against HDAC6,HDAC6,two orders of magnitude lower potency
same,HDAC8 inhibition,HDAC8,inhibited to a much lesser extent
same,HDAC10 activity in vitro,HDAC10,severely compromised
same,HDAC11 inhibition,HDAC11,strongly inhibited
"CC(C)[C@@H]1NC(=O)[C@]2(C)CSC(=N2)c2csc(n2)CNC(=O)C[C@@H](/C=C/CCS)OC1=O [compound 6, largazole thiol]",inhibitory activity against isoform 4,HDAC isoform 4,"None of the compounds tested, including largazole thiol 6, showed any inhibitory activity"
same,inhibitory activity against isoform 7,HDAC isoform 7,"None of the compounds tested, including largazole thiol 6, showed any inhibitory activity"
same,inhibitory activity against isoform 9,HDAC isoform 9,"None of the compounds tested, including largazole thiol 6, showed any inhibitory activity"
same,inhibitory activity against isoform 11,HDAC isoform 11,"None of the compounds tested, including largazole thiol 6, showed any inhibitory activity"
same,inhibitory activity against sirtuins,sirtuins,"None of the compounds tested, including largazole thiol 6, showed any inhibitory activity"
CC(C)[C@@H]1NC(=O)[C@]2(C)CSC(=N2)c2csc(n2)CNC(=O)C[C@@H](/C=C/CCC(=O)NO)OC1=O [compound 7],histone H3 (Lys9/14) hyperacetylation,[1],dose-dependent increase
same,histone H3 (Lys9/14) hyperacetylation,[2],dose-dependent increase
CC(C)[C@@H]1NC(=O)[C@]2(C)CSC(=N2)c2csc(n2)CNC(=O)C[C@@H](/C=C/CCSCCS)OC1=O [compound 8],histone H3 (Lys9/14) hyperacetylation,[1],dose-dependent increase
same,histone H3 (Lys9/14) hyperacetylation,[2],dose-dependent increase
